Assays:
[1] = test system: CYP1A1 heterogeneous nuclear RNA (hnCYP1A1)
[2] = test system: CYP1B1 mRNA; assay: CYP1B1 mRNA expression by RT-PCR in HepG2 cells; conditions: 24 hours; for effect on TCDD- and DMBA-induced CYP1B1 mRNA expression: co-treatment with 250 pmol TCDD or 1 μM DMBA
[3] = test system: CYP1B1 mRNA; assay: CYP1B1 mRNA expression by RT-PCR in LS180 cells; conditions: 24 hours; for effect on TCDD- and DMBA-induced CYP1B1 mRNA expression: co-treatment with 250 pmol TCDD or 1 μM DMBA
[4] = test system: CYP1A1, CYP1A2, CYP1B1 (EROD activity); assay: EROD activity in intact HepG2 cells; format: cell-based, human; conditions: 24 hours; for inhibition of TCDD (PAH)-induced EROD activity: 50 μM compound + 250 pmol TCDD; for induction of EROD activity: 50 μM compound alone
[5] = test system: catalase and glutathione reductase; conditions: 25 μM; cited from earlier work
[6] = test system: HepG2 cells; assay: MTT cell viability assay; format: cell-based, human; conditions: 0−100 μM, data not shown
In short: (§1)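 Viability was read as MTT tetrazolium reduction in confluent HepG2 (RPMI 1640) or LS180 (Eagle's MEM with Earle's balanced salts) cells at 37 °C, 5% CO2. Test compound was given at 0–100 µmol/L from DMSO stock; final DMSO ≤0.1%.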

[7] = test system: LS180 cells; assay: MTT cell viability assay; format: cell-based, human; conditions: 0−100 μM, data not shown
In short: as §1

[8] = target: T1, CYP1A1 (Homo sapiens, UniProt P04798); assay: Recombinant CYP1A1 Supersomes EROD activity; format: biochemical; conditions: for change of Vmax with increasing compound concentration / nature of CYP1A1 inhibition (Michaelis-Menten kinetic analysis): recombinant CYP1A1 Supersomes
T1 sequence (P04798 1-512): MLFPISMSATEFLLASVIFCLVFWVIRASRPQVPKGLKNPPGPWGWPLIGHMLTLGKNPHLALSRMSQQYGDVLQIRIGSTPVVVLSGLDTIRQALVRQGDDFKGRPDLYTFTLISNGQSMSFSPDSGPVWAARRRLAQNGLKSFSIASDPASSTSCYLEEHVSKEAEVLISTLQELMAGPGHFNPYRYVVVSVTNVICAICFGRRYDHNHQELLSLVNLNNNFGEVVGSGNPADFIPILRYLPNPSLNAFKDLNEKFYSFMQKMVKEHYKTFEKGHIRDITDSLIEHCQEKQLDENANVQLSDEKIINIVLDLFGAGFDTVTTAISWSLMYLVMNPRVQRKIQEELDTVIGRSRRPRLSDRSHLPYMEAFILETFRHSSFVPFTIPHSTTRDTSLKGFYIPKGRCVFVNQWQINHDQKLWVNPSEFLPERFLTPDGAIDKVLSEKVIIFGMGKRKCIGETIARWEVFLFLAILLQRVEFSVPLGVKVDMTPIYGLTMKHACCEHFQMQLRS

[9] = target: T2, CYP1B1 (Homo sapiens, UniProt Q16678); assay: Recombinant CYP1B1 Supersomes EROD activity; format: biochemical
T2 sequence (Q16678 1-543): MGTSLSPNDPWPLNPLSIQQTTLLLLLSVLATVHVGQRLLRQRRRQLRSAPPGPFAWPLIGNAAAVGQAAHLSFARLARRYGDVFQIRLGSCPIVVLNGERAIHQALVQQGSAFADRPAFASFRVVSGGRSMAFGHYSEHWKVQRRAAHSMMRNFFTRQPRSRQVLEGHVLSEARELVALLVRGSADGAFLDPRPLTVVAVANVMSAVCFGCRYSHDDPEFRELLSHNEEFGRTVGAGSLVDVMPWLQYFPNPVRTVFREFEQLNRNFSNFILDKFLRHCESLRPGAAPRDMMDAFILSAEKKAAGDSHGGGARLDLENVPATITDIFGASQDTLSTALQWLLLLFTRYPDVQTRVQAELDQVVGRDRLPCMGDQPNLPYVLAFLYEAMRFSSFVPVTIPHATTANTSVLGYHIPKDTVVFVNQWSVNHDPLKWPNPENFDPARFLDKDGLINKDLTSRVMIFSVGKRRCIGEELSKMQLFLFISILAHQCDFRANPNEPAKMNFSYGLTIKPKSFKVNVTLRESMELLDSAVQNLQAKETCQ

[10] = target: T3, CYP1A2 (Homo sapiens, UniProt P05177); assay: Recombinant CYP1A2 Supersomes EROD activity; format: biochemical
T3 sequence (P05177 1-516): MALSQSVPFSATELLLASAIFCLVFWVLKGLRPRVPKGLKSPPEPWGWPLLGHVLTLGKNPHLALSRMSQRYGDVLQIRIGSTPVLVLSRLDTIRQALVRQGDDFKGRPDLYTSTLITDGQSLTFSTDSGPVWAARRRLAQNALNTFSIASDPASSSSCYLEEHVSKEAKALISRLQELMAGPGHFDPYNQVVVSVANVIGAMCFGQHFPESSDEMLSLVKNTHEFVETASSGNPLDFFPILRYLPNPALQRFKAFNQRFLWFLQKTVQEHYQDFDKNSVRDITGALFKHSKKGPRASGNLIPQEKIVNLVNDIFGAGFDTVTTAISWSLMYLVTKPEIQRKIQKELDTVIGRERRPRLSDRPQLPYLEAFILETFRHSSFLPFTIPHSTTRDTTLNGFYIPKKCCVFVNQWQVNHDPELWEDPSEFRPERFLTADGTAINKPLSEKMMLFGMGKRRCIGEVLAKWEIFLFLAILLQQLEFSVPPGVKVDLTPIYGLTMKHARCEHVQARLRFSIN

[11] = test system: G6PD mRNA; assay: G6PD mRNA expression by RT-PCR in HepG2 cells; format: cell-based, human; conditions: 50 μM, 24 hours, over 18S RNA control
[12] = test system: CYP1A1 mRNA; assay: CYP1A1 mRNA expression by RT-PCR in HepG2 cells; conditions: co-treatment with 250 pmol TCDD or 1 μM DMBA, 24 hours
[13] = test system: CYP1A2 mRNA; assay: CYP1A2 mRNA expression by RT-PCR in HepG2 cells; conditions: co-treatment with 250 pmol TCDD or 1 μM DMBA, 24 hours
[14] = test system: CYP1A1 mRNA; assay: CYP1A1 mRNA expression by RT-PCR in LS180 cells; conditions: co-treatment with 250 pmol TCDD or 1 μM DMBA, 24 hours
[15] = test system: CYP1A2 mRNA; assay: CYP1A2 mRNA expression by RT-PCR in LS180 cells; conditions: co-treatment with 250 pmol TCDD or 1 μM DMBA, 24 hours
[16] = test system: CYP1A1 heterogeneous nuclear RNA (hnCYP1A1); assay: CYP1A1 gene transcription rate; conditions: HepG2; co-treatment with 250 pmol TCDD or 1 μM DMBA
[17] = test system: phase II genes; assay: Phase II gene expression; format: cell-based, human; conditions: RT-PCR
[18] = rats; cited from earlier work
[19] = target: T4, aryl hydrocarbon receptor (AhR) (Homo sapiens, UniProt P35869); assay: Chromatin immunoprecipitation; conditions: HepG2; 50 μM compound + 10 nmol TCDD; 90 minutes; TCDD alone 6.2-fold
T4 sequence (P35869 11-848): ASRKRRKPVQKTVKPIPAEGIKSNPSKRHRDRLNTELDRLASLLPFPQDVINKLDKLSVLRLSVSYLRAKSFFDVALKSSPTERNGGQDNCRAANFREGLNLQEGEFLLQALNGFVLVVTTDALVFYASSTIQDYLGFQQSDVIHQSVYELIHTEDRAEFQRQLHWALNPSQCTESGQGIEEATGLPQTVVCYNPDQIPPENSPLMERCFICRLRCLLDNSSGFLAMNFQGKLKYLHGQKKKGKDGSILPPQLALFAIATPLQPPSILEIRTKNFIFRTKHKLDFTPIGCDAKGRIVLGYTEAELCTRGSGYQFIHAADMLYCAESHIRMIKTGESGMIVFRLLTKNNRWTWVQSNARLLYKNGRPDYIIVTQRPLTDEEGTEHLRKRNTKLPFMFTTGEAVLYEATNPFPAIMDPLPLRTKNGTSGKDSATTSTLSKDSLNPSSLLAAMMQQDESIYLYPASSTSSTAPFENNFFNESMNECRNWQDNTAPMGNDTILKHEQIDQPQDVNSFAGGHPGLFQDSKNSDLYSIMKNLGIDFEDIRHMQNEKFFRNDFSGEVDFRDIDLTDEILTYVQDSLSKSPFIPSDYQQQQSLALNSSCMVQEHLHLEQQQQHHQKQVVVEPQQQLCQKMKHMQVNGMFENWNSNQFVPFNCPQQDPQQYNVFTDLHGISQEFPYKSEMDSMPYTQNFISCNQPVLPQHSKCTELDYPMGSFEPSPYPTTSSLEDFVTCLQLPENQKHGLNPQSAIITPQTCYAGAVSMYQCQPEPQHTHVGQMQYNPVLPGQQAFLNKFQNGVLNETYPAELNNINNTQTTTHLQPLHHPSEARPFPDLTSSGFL

Compound: Cc1c2ccccc2c(C)c2c1ccc1ccccc12 [DMBA]
- fold increase in hnCYP1A1 expression over DMSO control levels [1]: 12 fold
- fold increase in CYP1B1 mRNA expression compared to DMSO controls ([2]; TCDD 250 pmol, DMBA 1 μM): 8.4 fold
- fold increase in CYP1B1 mRNA expression compared to DMSO controls ([3]; TCDD 250 pmol, DMBA 1 μM): 2.5 fold

Compound: CC1=C(CC(=O)O)c2cc(F)ccc2/C1=C\c1ccc([S+](C)[O-])cc1 (stereo not shown) [sulindac]
- inhibition of TCDD (PAH)-induced EROD activity [4]: not inhibited
- induction of EROD activity [4]: 4.45 +/− 0.09 pmoles/min/well

Compound: O=C(O)Cc1ccccc1Nc1c(Cl)cccc1Cl [diclofenac]
- inhibition of TCDD (PAH)-induced EROD activity [4]: not inhibited

Compound: COc1ccc(-c2cc(=S)ss2)cc1 [ADT, 5-[p-methoxyphenyl]-1,2-dithiole-3-thione]
- increases in the phase II enzymes catalase and glutathione reductase [5]: less than 2 fold

Compound: CC1=C(CC(=O)Oc2ccc(-c3cc(=S)ss3)cc2)c2cc(F)ccc2/C1=C\c1ccc([S+](C)[O-])cc1 (stereo not shown) [ACS 18, (Z)-5-Fluoro-2-methyl-1-[[4-(methylsulfinyl)phenyl]-methylene]-1H-indene-3-acetic acid 4-(5-thioxo-5H-[1,2]dithiol-3-yl)-phenyl ester]
- cell viability (MTT) [6]: non-toxic
- cell viability (MTT) [7]: non-toxic
- inhibition of TCDD (PAH)-induced EROD activity [4]: inhibited
- induction of EROD activity [4]: 0.46 +/− 0.01 pmoles/min/well
- IC50 [8]: 40 nM
- change of Vmax with increasing compound concentration [8]: unchanged
- nature of CYP1A1 inhibition (Michaelis-Menten kinetic analysis) [8]: competitive
- IC50 [9]: 230 nM
- IC50 [10]: 3100 nM
- increase in G6PD mRNA expression [11]: 1.5 fold
- effect on TCDD- and DMBA-induced CYP1A1 mRNA expression [12]: similar
- effect on TCDD- and DMBA-induced CYP1A2 mRNA expression [13]: similar
- effect on TCDD- and DMBA-induced CYP1B1 mRNA expression [2]: similar
- effect on TCDD- and DMBA-induced CYP1A1 mRNA expression [14]: similar
- effect on TCDD- and DMBA-induced CYP1A2 mRNA expression [15]: similar
- effect on TCDD- and DMBA-induced CYP1B1 mRNA expression [3]: similar
- effect on TCDD- and DMBA-stimulated hnCYP1A1 expression [16]: similar

Compound: [Na+].[SH-] [NaHS]
- inhibition of TCDD (PAH)-induced EROD activity [4]: not inhibited

Compound: O=C(Cc1ccccc1Nc1c(Cl)cccc1Cl)Oc1ccc(-c2cc(=S)ss2)cc1 [ACS 15, 2-[(2,6-dichlorophenyl)amino]benzeneacetic acid 4-(3H-1,2,dithiol-3-thione-5-yl)phenyl ester]
- cell viability (MTT) [6]: non-toxic
- cell viability (MTT) [7]: non-toxic
- inhibition of TCDD (PAH)-induced EROD activity [4]: inhibited
- change of Vmax with increasing compound concentration [8]: unchanged
- nature of CYP1A1 inhibition (Michaelis-Menten kinetic analysis) [8]: competitive
- effect on phase II gene expression [17]: No significant increases
- less gastro-intestinal damage than diclofenac [18]: > 90%
- effect on TCDD- and DMBA-induced CYP1A1 mRNA expression [12]: inhibited in a concentration-dependent manner
- effect on TCDD- and DMBA-induced CYP1A2 mRNA expression [13]: inhibited in a concentration-dependent manner
- effect on TCDD- and DMBA-induced CYP1B1 mRNA expression [2]: inhibited in a concentration-dependent manner
- effect on TCDD- and DMBA-induced CYP1A1 mRNA expression [14]: inhibited in a concentration-dependent manner
- effect on TCDD- and DMBA-induced CYP1A2 mRNA expression [15]: inhibited in a concentration-dependent manner
- effect on TCDD- and DMBA-induced CYP1B1 mRNA expression [3]: inhibited in a concentration-dependent manner
- effect on TCDD- and DMBA-stimulated hnCYP1A1 expression [16]: abrogated the stimulatory effects
- level of activated AhR on co-treatment with TCDD (ChIP) [19]: 2.6 fold

— paper PMC2755634 (Clinical cancer research : an official journal of the …, 2009)
